T cruzi repl – blocks replication of Trypanosoma cruzi | T. cruzi beta-gal in NIH3T3, luminescence, 90 h | inhibition, % (test concentration not listed) | 300,000 compounds, 1.4% hits | AID 1885;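 active = mean inhibition across valid replicates above about 55%, limit read from the data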;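 note: signal also drops with host cell toxicity which is not excluded here; 0% = plate median of DMSO wells and 100% = zero luminescence signal; higher percent means less beta-gal luminescence so fewer parasites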
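compound dosing = single 50 nL compound addition per well in DMSO | material = NIH/3T3 host cells with β-galactosidase reporter T. cruzi | input = 5,000 host fibroblasts per well | timing = ≥90 h infection period, 3 h prior cell attachment | read-out basis = percent inhibition of parasite-derived β-gal signal | detection = GalScreen β-gal luminescence, detergent lysis, 60 min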
HDAC3 inhib – human HDAC3 inhibition | O15379 | AID 2718 | recombinant HDAC3, fluorogenic peptide/trypsin coupled, fluorescence | inhibition, % at 8.3 µM | 320,000 compounds, 0.15% hits; in the data active = inhibition above about 26%, passing the limit was not always enough
Target sequence (O15379 whole entry, looked up): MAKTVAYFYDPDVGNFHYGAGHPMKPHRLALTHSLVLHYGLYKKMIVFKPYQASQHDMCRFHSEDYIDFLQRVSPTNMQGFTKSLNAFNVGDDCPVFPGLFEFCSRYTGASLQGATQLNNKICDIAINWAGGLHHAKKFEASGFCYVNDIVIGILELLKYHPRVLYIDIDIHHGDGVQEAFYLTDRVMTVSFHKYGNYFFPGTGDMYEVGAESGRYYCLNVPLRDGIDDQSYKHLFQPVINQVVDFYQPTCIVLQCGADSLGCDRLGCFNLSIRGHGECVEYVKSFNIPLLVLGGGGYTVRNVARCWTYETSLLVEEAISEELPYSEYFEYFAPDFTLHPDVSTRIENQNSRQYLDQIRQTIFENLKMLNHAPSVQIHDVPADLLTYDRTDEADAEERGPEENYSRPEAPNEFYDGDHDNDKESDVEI
Efflux pump inh – antifungal efflux pump inhibition, Nile Red retention; S. cerevisiae Candida pump triplex; inhibition, % at 10 µM; 330,000 compounds, 0.44% hits;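 active = plate passing quality check with inhibition over a set limit, or well fluorescence over plate mean plus 4 SD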;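 note: Nile Red retained in pooled yeast measured as flow cytometry median fluorescence; 0% = buffer negative control and 100% = Enniatin B positive control; higher means more Nile Red kept so more efflux inhibition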
PolyA inh – inhibitors of polyadenylation in S. cerevisiae. AID 1875. 300,000 compounds, 0.02% hits. activity score, % at 12 µM. S. cerevisiae SKY197-pL101 polyadenylation reporter, beta-gal luminescence; efflux-impaired pdr1/pdr3 knockout yeast; score 100 = 6 SD above DMSO;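 active = lowest replicate activity score at least 50, where 100 means six control SD above control mean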;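 note: yeast exposed to compound for 9 h at 30 °C; higher score means more reporter readthrough which indicates perturbed polyadenylation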
AI-2 QS modul – Vibrio harveyi AI-2 quorum sensing modulation. Vibrio harveyi JMH597 AI-2 luminescence/OD600 ratio, 9 h; hits give low values; strain lacks LuxN and CqsS sensors; 0 = neutral-control median. 300,000 compounds, 0.4% hits. activity change, % at 7.5 µM. AID 2094; in the data active = activity change below about -75%, passing the limit was not always enough;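 note: luminescence divided by OD600 gain over 9 h not by final OD600 alone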
* = called active by the depositor; u = inconclusive; x = no result given. Compounds with a hit are over-represented: about 2.2% of the library has one in this group of screens.

SMILES	T cruzi repl	HDAC3 inhib	Efflux pump inh	PolyA inh	AI-2 QS modul
CCOC(=O)CSc1nc2sc3c(c2c(=O)n1C1CCCCC1)CCN(C)C3	57*	6	0	10	0
COCc1cc(S(=O)c2ccc(Cl)cc2)nc(C)n1 (configuration not stated)	61*	x	x	-2	11
CS(=O)(=O)c1ccc(NCCc2ccccn2)c([N+](=O)[O-])c1	7	-1	0	-17	16
Cc1ccccc1OCC(O)CN1CCN(C)CC1 (configuration not stated)	63*	-2	0	-6	8
Nc1nc(N)nc(-c2cc(O)ccc2O)n1	x	u	0	x	x
Cc1ccc(S(=O)(=O)c2nnn3c2nc(NC2CCN(Cc4ccccc4)CC2)c2ccccc23)cc1C	59*	-8	0	14	53
COc1ccc(-c2noc3c2-c2nc(-c4cccc(C)c4)sc2CC3)cc1	-11	0	0	7	0
CCC(C)c1c(O)nc(SCC(=O)c2ccccc2)[nH]c1=O (configuration not stated)	-2	33*	0	-6	11
Cc1cc(C)cc(N2C(=O)CC(Sc3ncn[nH]3)C2=O)c1 (configuration not stated)	3	29*	0	-35	15
CCc1ccc(-c2cc(C(=O)N3N=C(C(F)F)CC3(O)C(F)F)c3ccccc3n2)cc1 (configuration not stated)	59*	21	0	2	38
COc1cc(CN(C)CCc2ccccn2)cc(OC)c1OC	14	7	0	24	27
CCC(CC)c1nc(C(N)=O)c2[nH]c(=O)n(-c3ccc(OC)c(OC)c3)c2n1	-13	8	0	5	16
O=C(CN(C(=O)c1csnn1)c1cccc(Cl)c1)NC1CCCCC1	8	-3	0	1	18
O=C(N/N=C/c1ccc(O)cc1)Nc1cccc2nsnc12	62*	8	0	0	24
O=C(Nc1nc(-c2ccccc2)cs1)c1ccc(N2CCOCC2)c([N+](=O)[O-])c1	55*	-3	0	3	-6
Cc1ccc([N+](=O)[O-])cc1NC(=S)NCCc1ccccc1	-13	3	0	-26	10
COc1cc(-c2nc(-c3ccccc3)c(-c3cc([N+](=O)[O-])ccc3C)[nH]2)cc(OC)c1OC	58*	19	0	12	24
O=C(c1ccc(COc2ccccc2Cl)o1)N1CCN(Cc2ccc3c(c2)OCO3)CC1	3	-4	0	-7	9
O=C(NCCCN1CCOCC1)C(=O)N/N=C/c1c2ccccc2cc2ccccc12	9	-2	0	2	9
CCOC(=O)c1c(-c2ccccc2)csc1NC(=O)CCN1C(=O)c2ccccc2C1=O	2	x	0	-19	20
CC(=O)c1c(C)[nH]c(C(=O)Nc2nc(-c3ccc(-c4ccccc4)cc3)cs2)c1C	69*	-1	0	-3	12
CCNC(=S)N/N=C/c1cccc(OCc2c(F)cccc2Cl)c1	59*	12	0	-19	8
Cc1cc(C)c2c(N)c(C(=O)c3ccc(Cl)c(Cl)c3)sc2n1	101*	4	0	6	9
O=C1N/C(=N\N=C\c2cccnc2)SC1Cc1ccc(SC(F)F)cc1 (configuration not stated)	62*	-8	0	-13	1
CC(=O)c1c(C)[nH]c(C(=O)Nc2nc(-c3ccc(Cl)cc3)cs2)c1C	29	-8	0	-19	21
SMILES	T cruzi repl	HDAC3 inhib	Efflux pump inh	PolyA inh	AI-2 QS modul
COc1ccc(CNC(=O)C2CCCN(Cc3nc(-c4cccc(C)c4)oc3C)C2)cc1 (configuration not stated)	56*	-7	0	24	21
O=S(=O)(Nc1ccc(S(=O)(=O)N2CCCC2)cc1)c1ccc(F)cc1F	x	6	0	x	x
CCN(C(=O)CSc1nnc(-c2ccc3c(c2)OCO3)o1)C1CCS(=O)(=O)C1 (configuration not stated)	x	-2	0	x	x
O=C(CCC(=O)N1CCCCC1)Nc1ccc(Cl)c(Cl)c1	-1	4	1	-12	-78*
CCn1cc(CN2CCC(n3nccc3NC(=O)c3ccc(OC)cc3)CC2)cn1	15	3	1	20	19
CCOC(=O)c1c(NC(=O)CCl)sc(CN(C)C)c1-c1ccccc1	-1	9	0	-7	28
COc1ccccc1OCc1cc(-c2ccccc2)no1	9	6	0	-19	-65
O=S(=O)(c1ccc(Br)cc1)N1CCCN(Cc2ccccc2F)CC1	10	-4	6.8*	-9	6
O=C(c1cc(-c2ccncc2)nc2ccc(Cl)cc12)N1CCN(Cc2ccc3c(c2)OCO3)CC1	72*	10	0	-4	16
Cc1ccc(S(=O)(=O)NCCCNS(=O)(=O)c2ccccc2[N+](=O)[O-])cc1	8	2	0	10	-9
Cc1cccc(C)c1NC(=O)CN(C)C(=O)C(c1ccccc1)c1ccccc1	-10	2	0	1	23
CCOC(=O)N(C)S(=O)(=O)c1ccccc1[N+](=O)[O-]	2	-3	0	3	3
COc1cccc(CNC(=O)C2CCN(c3nnc(N4CCCC4=O)s3)CC2)c1	6	x	0	-13	27
CN(C)c1ccc(C(=O)n2nnc3ccccc32)cc1	-3	91*	0	-8	2
CCc1ccc(CN(C)CCc2ccccn2)cc1	63*	5	0	0	13
CCOC(=O)c1c(NC(=S)N2CCN(C)CC2)sc(C)c1-c1ccccc1	61*	-4	0	2	0
Oc1ccc(CN2CCc3ccccc3C2)c2cccnc12	57*	-2	0	-68	78
COc1ccc(CCNC(=O)C(=O)NCC2OCCN2S(=O)(=O)c2cc(F)ccc2F)cc1OC (configuration not stated)	-7	-10	0	7	24
Cc1c(Cl)c([N+](=O)[O-])nn1CCCC(=O)N(Cc1ccccc1)Cc1ccccc1	64*	7	0	-15	20
CCC(CC)N1CCN(C(=O)c2cc(OC)c(OC)c(OC)c2)CC1	-13	-1	0	-2	0
Cc1cc([N+](=O)[O-])ccc1NC(=O)Nc1ccc(F)cc1F	55*	5	0	-12	-3
CCOc1cc(S(=O)(=O)N2CCC(Cc3ccccc3)CC2)c(OCC)cc1-n1cnnn1	67*	-4	0	u	35
COc1ccc(C(=O)NCc2cccnc2)cc1OC	6	2	0	17	10

Compound activity from PubChem BioAssay.
